Measured values: ChEMBL document CHEMBL1124004, “Inhibitors of cyclic AMP phosphodiesterase. 3. Synthesis and biological evaluation of pyrido and imidazolyl analogues of 1,2,3,5-tetrahydro-2-oxoimidazo[2,1-b]quinazoline” (J Med Chem, 1988)
Calls of active or inactive are those of the source. The calls are words filed in the database; no cut-off is given here.

Columns and labels:
[1] = species on record: Canis familiaris; test: Dose at which 50% blood pressure decrease in dogs; type: functional; settings: Canis lupus familiaris
Procedure, shortened: (§1)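 Instrumented, anesthetized dogs. Cardiac force, heart rate and blood pressure response curves were plotted against dose. When n > 1, the mean at each dose level was plotted.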

[2] = system: Canis familiaris; test: Percent maximum increase in cardiac force in anesthetized dogs using isoproterenol as agonist at 75 nmol/kg; type: functional, Canis lupus familiaris, Heart
Procedure, shortened: (§2)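 Instrumented, anesthetized dogs. Cardiac force rise from the test agent is expressed as a percent of the maximum cardiac force increase seen in the same animal with isoproterenol as agonist. N = number of experiments.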

[3] = species on record: Canis familiaris; test: Dose at which 50% maximal effect for cardiac force increase in dogs; type: functional; settings: Canis lupus familiaris, Heart; procedure, shortened: as §1
[4] = species on record: Canis familiaris; test: Dose at which 50% heart rate increase in dogs; type: functional; settings: Canis lupus familiaris; procedure, shortened: as §1
[5] = species on record: Homo sapiens; test: Inhibition of ADP induced platelet aggregation; type: functional
Procedure, shortened: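 Human platelets with ADP as the aggregating stimulus. Each assay was run in triplicate at five inhibitor concentrations. The mean at each concentration was plotted and the IC50 was read graphically.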

[6] = target: T1, Phosphodiesterase 3 (Homo sapiens, UniProt Q14432+Q13370); test: Inhibition of platelet cAMP phosphodiesterase
[7] = system: Canis familiaris; test: Percent maximum increase in cardiac force in anesthetized dogs using isoproterenol as agonist at 140 nmol/kg; type: functional, Canis lupus familiaris, Heart; procedure, shortened: as §2
[8] = system: Canis familiaris; test: Percent maximum increase in cardiac force in anesthetized dogs using isoproterenol as agonist at greater than 5000 nmol/kg; type: functional, Canis lupus familiaris, Heart
[9] = system: Canis familiaris; test: Percent maximum increase in cardiac force in anesthetized dogs using isoproterenol as agonist at 125 nmol/kg; type: functional, Canis lupus familiaris, Heart; procedure, shortened: as §2
[10] = species on record: Homo sapiens; test: Inhibition of ADP induced platelet aggregation; inactive; type: functional
[11] = system: Canis familiaris; test: Percent maximum increase in cardiac force in anesthetized dogs using isoproterenol as agonist; inactive at all doses up to 1000 ug/kg; type: functional, organism-based; settings: Canis lupus familiaris; Heart; procedure, shortened: as §2
[12] = system: Canis familiaris; test: Percent maximum increase in cardiac force in anesthetized dogs using isoproterenol as agonist at 185 nmol/kg; type: functional, Canis lupus familiaris, Heart; procedure, shortened: as §2
[13] = target: T1, Phosphodiesterase 3; test: Inhibition of human platelet cAMP phosphodiesterase at 100 uM

Compound | IC50 [5] | IC50 [6] | also measured
CN(C(=O)CCCOc1ccc2c(c1)CN1CC(=O)NC1=N2)C1CCCCC1 [LIXAZINONE] | – | – | ED50 [1]: 0.05 µmol/kg; Max CF response [2]: 71%; ED50 [3]: 0.02 µmol/kg; ED50 [4]: 0.03 µmol/kg
O=C1CN2Cc3cc(OCCn4ccnc4)ccc3N=C2N1 | 40 µM | 2 µM | –
Cc1[nH]c(=O)c(C#N)cc1-c1ccncc1 [MILRINONE] | – | – | Max CF response [7]: 65%; ED50 [1]: 0.59 µmol/kg; ED50 [3]: 0.09 µmol/kg; ED50 [4]: 0.19 µmol/kg
O=C1CN2Cc3ncccc3N=C2N1 | 25 µM | 30 µM | –
O=C1CN2Cc3ccncc3N=C2N1 | 26 µM | 26 µM | –
O=C1CN2Cc3cnccc3N=C2N1 | 46 µM | 18 µM | ED50 [1]: > 1 µmol/kg; Max CF response [8]: 27%; ED50 [3]: 0.78 µmol/kg; ED50 [4]: > 1 µmol/kg
Cc1c(Br)ccc2c1CN1C(=N2)NC(=O)C1C (configuration not stated) | – | 0.07 µM | –
O=C1CN2Cc3cc(O)ccc3N=C2N1 | – | 3.3 µM | –
O=C1CN2Cc3cc(OCCCCCCn4ccnc4)ccc3N=C2N1 | 23 µM | 0.7 µM | –
C[C@@H]1C(=O)NC2=Nc3cccc(Cl)c3CN21 [QUAZINONE] | – | 0.24 µM | –
O=C1CN2Cc3cc(Cl)ccc3N=C2N1 | – | 1.5 µM | –
CC1CC(O)=NN=C1c1ccc(-n2ccnc2)cc1 (configuration not stated) [CI-930] | – | – | Max CF response [9]: 72%; ED50 [1]: 0.1 µmol/kg; ED50 [3]: 0.1 µmol/kg; ED50 [4]: 0.1 µmol/kg
O=C1CN2Cc3cc(OCc4ccccc4)ccc3N=C2N1 | – | 0.56 µM | –
O=C1CN2Cc3cc(I)ccc3N=C2N1 | – | 0.52 µM | –
O=C1CN=C(Nc2ccc(-n3ccnc3)cc2)N1 | – | 250 µM | IC50 [10]: Not Active; Max CF response [11]: inactive
O=C1CN2Cc3ccccc3N=C2N1 | – | 8.8 µM | –
O=C1CN2Cc3cccnc3N=C2N1 | 200 µM | 330 µM | –
O=C1CN2Cc3cc(N4CCCCC4)ccc3N=C2N1 | – | 0.15 µM | –
O=C1CN2Cc3cc(-n4ccnc4)ccc3N=C2N1 | 6 µM | 0.6 µM | Max CF response [12]: 63%; ED50 [1]: 0.64 µmol/kg; ED50 [3]: 0.18 µmol/kg; ED50 [4]: 0.22 µmol/kg
CCc1[nH]c(=O)[nH]c1C(=O)c1ccncc1 [PIROXIMONE] | – | > 100 µM | inhibition [13]: 40%
